Source: ChEMBL document CHEMBL4330057, “Second generation of diazachrysenes: Protection of Ebola virus infected mice and mechanism of action” (Eur J Med Chem, 2019)
Active and inactive are the calls of the source. No cut-off for these calls is given here.

Columns and labels:
[1] = system: Ebolavirus; experiment: Antiviral activity against Ebolavirus; type: functional, organism-based; conditions: Orthoebolavirus
[2] = system: Ebolavirus; experiment: Antiviral activity against Ebolavirus infected in mouse assessed as protection against viral infection at 10 mg/kg/day relative to control; type: functional
[3] = Cytotoxicity against human HeLa cells after 2 hrs by high content imaging analysis; type: cell-based
[4] = Toxicity in 6 hrs post fertilized zebrafish embryo assessed as mortality up to 120 hrs post fertilization; parameters: species or system Danio rerio; conditions: in vivo
[5] = Toxicity in 6 hrs post fertilized zebrafish embryo assessed as lethal effect on egg coagulation up to 50 uM up to 120 hrs post fertilization by inverted microscopic method; parameters: species or system Danio rerio; conditions: in vivo
[6] = Toxicity in 6 hrs post fertilized zebrafish embryo assessed as teratogenic effect by measuring malformation of head up to 50 uM up to 120 hrs post fertilization by inverted microscopic method; type: tissue-based, Danio rerio; conditions: in vivo
[7] = Toxicity in 6 hrs post fertilized zebrafish embryo assessed as teratogenic effect by measuring malformation of tail up to 50 uM up to 120 hrs post fertilization by inverted microscopic method; type: tissue-based, Danio rerio; conditions: in vivo
[8] = Toxicity in 6 hrs post fertilized zebrafish embryo assessed as teratogenic effect by measuring scoliosis up to 50 uM up to 120 hrs post fertilization by inverted microscopic method; parameters: species or system Danio rerio; conditions: in vivo
[9] = Toxicity in 6 hrs post fertilized zebrafish embryo assessed as teratogenic effect by measuring liver morphology and color up to 50 uM up to 120 hrs post fertilization by inverted microscopic method; type: tissue-based, Danio rerio; conditions: in vivo
[10] = Toxicity in 6 hrs post fertilized zebrafish embryo assessed as teratogenic effect by measuring growth retardation up to 50 uM up to 120 hrs post fertilization by inverted microscopic method; parameters: species or system Danio rerio; conditions: in vivo
[11] = Selectivity index, ratio of toxic concentration for hepatotoxicity in transgenic l-fabp:EGFP zebrafish embryo to EC50 for Ebolavirus H. sapiens-wt/1995/Kikwit-9510621; type: toxicity; conditions: read-out: Selectivity Index
[12] = Myelotoxicity in 6 hrs post fertilized transgenic mpx:GFP zebrafish embryo assessed as reduction in neutrophil occurrence up to 20 uM measured at 72 hrs hrs post fertilization by fluorescence assay; parameters: species or system Danio rerio
How it was run: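 Tg(mpx:GFP) zebrafish embryos with GFP-labelled neutrophils were treated with compound. At 72 hpf, neutrophil fluorescence of the whole embryo and neutrophil occurrence were assessed.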

[13] = Selectivity index, ratio of LC50 for toxicity in transgenic zebrafish embryo assessed as mortality to EC50 for Ebolavirus H. sapiens-wt/1995/Kikwit-9510621; conditions: read-out: Selectivity Index
[14] = system: HeLa; experiment: Cytotoxicity against human HeLa cells at 50 uM after 2 hrs; type: cell-based
[15] = molecular target: Cathepsin B (Homo sapiens) (UniProt P07858); experiment: Inhibition of cathepsin B activity in human HeLa cells at 2 uM after 12 hrs by magic red substrate based fluorescence assay; type: cell-based
How it was run: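 HeLa cells were exposed to compound for 12 h, then given the Magic Red cathepsin B peptide reporter, washed, and imaged at Ex/Em 590/630. Total intensity and average area of red fluorescence were scored by high-content analysis. Eight wells per point, about 3000 cells/well, mean ± SD, three independent experiments.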

[16] = molecular target: Procathepsin L (Homo sapiens) (UniProt P07711); experiment: Inhibition of cathepsin L activity in human HeLa cells at 2 uM after 6 hrs by HCA; type: cell-based
Chain of Procathepsin L (Homo sapiens) (P07711 114-333 limits assumed): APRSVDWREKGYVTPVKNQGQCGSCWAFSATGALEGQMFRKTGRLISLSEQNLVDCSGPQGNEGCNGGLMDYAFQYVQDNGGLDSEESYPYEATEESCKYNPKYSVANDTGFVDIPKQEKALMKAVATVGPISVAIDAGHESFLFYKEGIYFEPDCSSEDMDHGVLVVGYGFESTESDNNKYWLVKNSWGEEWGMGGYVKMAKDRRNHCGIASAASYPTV

[17] = system: HeLa; experiment: Inhibition of lysosome fusion with autophagosome in human HeLa cells harboring GFP-LC3 assessed as increase in GFP-LC3-2 clustering up to 50 uM after 6 hrs by Western blot analysis; type: functional, cell-based
How it was run: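 HeLa cells were exposed to compound for 6 h, then lysed and analysed by Western blot.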

[18] = Solubility of the compound in pH 7.4 buffer by laser nephelometric method; type: physicochemical
How it was run: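 Solubility at pH 7.4 was measured by laser nephelometry (light scattering), in triplicate.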

[19] = molecular target: Cytochrome P450 3A4 (Homo sapiens, UniProt P08684); experiment: Inhibition of CYP3A4 (unknown origin) using dibenzylfluorescein as substrate; type: ADME
Chain of Cytochrome P450 3A4 (P08684 whole entry): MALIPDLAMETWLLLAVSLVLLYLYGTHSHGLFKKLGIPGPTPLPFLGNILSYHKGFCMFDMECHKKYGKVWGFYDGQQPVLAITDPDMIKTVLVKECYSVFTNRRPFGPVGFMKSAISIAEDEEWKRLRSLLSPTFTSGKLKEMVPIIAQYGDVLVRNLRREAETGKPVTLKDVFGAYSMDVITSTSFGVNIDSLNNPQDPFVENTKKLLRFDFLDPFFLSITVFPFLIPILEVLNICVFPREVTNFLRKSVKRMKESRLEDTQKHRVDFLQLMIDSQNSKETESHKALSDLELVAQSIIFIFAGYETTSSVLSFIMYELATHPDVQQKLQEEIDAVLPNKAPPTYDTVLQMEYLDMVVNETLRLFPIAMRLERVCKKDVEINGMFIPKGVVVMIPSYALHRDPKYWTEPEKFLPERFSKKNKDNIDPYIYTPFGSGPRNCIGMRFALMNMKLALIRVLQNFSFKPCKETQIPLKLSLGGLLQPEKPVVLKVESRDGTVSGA
How it was run: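 CYP IC50 was taken from the net fluorescent signal after incubation at 37 °C for a set time with active cytochrome P450 enzyme and a fluorescent probe substrate.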

[20] = Drug uptake in C57Bl/6 mouse serum at 20 mg/kg/day, ip qd for 7 days measured at 24 hrs post last dose by UHPLC/MS analysis; type: ADME, organism-based; conditions: read-out: Drug uptake
How it was run: (§1)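 Serum from two mice dosed 20 mg/kg/day i.p. taken 24 h after the last dose. Compound quantified by UHPLC/MS and screened for M+2, M+16, M-2 and M+32 products or combinations.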

[21] = Drug metabolism in C57Bl/6 mouse assessed as oxygenation metabolite formation at 20 mg/kg/day, ip qd for 7 days measured at 24 hrs post last dose by UHPLC/MS analysis; type: ADME, organism-based; conditions: in vivo; how it was run: as §1
[22] = Hepatotoxicity in 6 hrs post fertilized transgenic l-fabp:EGFP zebrafish embryo assessed as change in liver area index up to 30 uM up to 120 hrs post fertilization by fluorescence assay; type: toxicity, Danio rerio; conditions: in vivo
How it was run: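 Tg(l-fabp:EGFP) zebrafish embryos exposed from 6 hpf. At 120 hpf, liver area index (liver area/lateral body area) and liver fluorescence assessed by in vivo imaging.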

[23] = Acute toxicity in C57Bl/6 mouse assessed as effect on behavior at 20 mg/kg/day, ip qd for 7 days measured twice daily for 28 days; type: organism-based; conditions: in vivo, 672 h
How it was run: (§2)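 Six healthy mice received 20 mg/kg i.p. once daily for seven doses. Behaviour and appearance observed twice daily for 28 days after the last dose.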

[24] = Acute toxicity in C57Bl/6 mouse assessed as effect on appearance at 20 mg/kg/day, ip qd for 7 days measured twice daily for 28 days; type: organism-based; conditions: in vivo, 672 h; how it was run: as §2
[25] = Solubility of the compound in deionized water; type: physicochemical
[26] = system: Zaire ebolavirus; experiment: Antiviral activity against Ebolavirus Mayinga infected in ip dosed Balb/c mouse assessed as protection against viral infection administered 2 hrs prior to viral infection daily for 6 days and measured for 14 days; type: functional, organism-based; conditions: 1976
[27] = system: Zaire ebolavirus; experiment: Antiviral activity against Ebolavirus Mayinga infected in Balb/c mouse assessed as protection against viral infection at 1 to 5 mg/kg, ip administered 2 hrs prior to viral infection daily for 6 days and measured for 14 days relative to control; type: functional, 1976
[28] = system: Zaire ebolavirus; experiment: Antiviral activity against VSV pseudotyped Ebolavirus Mayinga expressing GFP infected in human HeLa cells assessed as inhibition of viral infection at 2 uM pre-incubated for 2 hrs followed by viral infection and measured after 8 hrs by cell mask deep red staining based assay; type: functional, organism-based; conditions: 1976
How it was run: (§3)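 HeLa cells pretreated 2 h with compound, then infected with rVSV-EBOV-GP-GFP (8 h) or VSV-GFP (6 h), and stained with Cell Mask Deep Red. Relative inhibition = 1 minus (% GFP-expressing cells normalised to mock). Mean ± SD of three replicates, representative of three independent experiments.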

[29] = system: Vesicular stomatitis virus; experiment: Antiviral activity against VSV expressing GFP infected in human HeLa cells assessed as inhibition of viral infection at 50 uM pre-incubated for 2 hrs followed by viral infection and measured after 6 hrs by cell mask deep red staining based assay; type: functional, organism-based; how it was run: as §3
[30] = system: HeLa; experiment: Induction of lysosome suppression in human HeLa cells assessed as vesicular compartment expansion pretreated for 2 hrs followed by VSV pseudotyped EBOV-GP-GFP infection for 2 to 6 hrs by uranyl acetate staining based transmission electron microscopic method; type: functional, subcellular
How it was run: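 HeLa cells mock-treated or treated 2 h with compound, then left uninfected or infected with rVSV-EBOV-GP-GFP for 2 h or 6 h. Processed for transmission electron microscopy to examine vesicular compartments.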

`Cl.Cl.Cl.Cl.c1cc(NCCN2CCOCC2)c2ccc3c(ccc4c(NCCN5CCOCC5)ccnc43)c2n1` showed an EC50 [1] of 0.7 µM, an Activity [2] of 90% and a CC50 at 2 h [3] greater than 20 µM. The Activity [4] was “Dose-dependent effect”, the LC50 [4] was 72.1 µM and the Activity [5] was “Non-Toxic”. The Activity [6] was “Non-Toxic”, the Activity [7] was “Non-Toxic” and the Activity [8] was “Non-Toxic”. The Activity [9] was “Non-Toxic”, the Activity [10] was “Non-Toxic” and the selectivity ratio [11] was 103. For the same compound, the Activity [12] was “Non-Toxic”, the selectivity ratio [13] was 70 to 100 and the Activity [14] was “Toxic”. For the same compound, the inhibition [15] was “Active”, the inhibition [16] was “Active” and the inhibition [17] was “Active”.

In the case of `Cl.Cl.Cl.Cl.c1cc(NCCCCN2CCOCC2)c2ccc3c(ccc4c(NCCN5CCOCC5)ccnc43)c2n1`, the CC50 at 2 h [3] is reported as 8 µM, the solubility kinetic [18] is reported as greater than 0.05 mg/mL and the INH [19] is reported as greater than 10 µM. The concentration at 24 h [20] was 350 to 1200 nM, the Drug metabolism [21] was “Metabolite_Notdetected” and the Activity [4] was “Dose-dependent effect”. For the same compound, the LC50 [4] was 18.9 µM, the Activity [5] was “Non-Toxic” and the Activity [6] was “Non-Toxic”. The Activity [7] was “Non-Toxic”, the Activity [8] was “Non-Toxic” and the Activity [9] was “Non-Toxic”. The Activity [10] was “Non-Toxic”, the Activity [22] was “Non-Toxic” and the selectivity ratio [11] was 73. The selectivity ratio [13] was 70 to 100, the Activity [23] was “Non-Toxic” and the Activity [24] was “Non-Toxic”. The solubility [25] was no less than 25 mg/mL, the Activity [26] was “Dose-dependent effect” and the Activity [27] was 50%. The Activity [28] was “Active”, the Activity [29] was “Active” and the Activity [14] was “Toxic”. The inhibition [15] was “Active”, the inhibition [16] was “Active” and the inhibition [17] was “Active”. The Activity [30] was “Active”.
